Source: PubChem
Compounds with a hit are over-represented: about 4.5% of the library has one in this group of screens.
OX1R antag-1 = antagonists of human orexin 1 receptor (OX1R) | Orexin/Hypocretin receptor type 1 (Homo sapiens), O43613 | OX1R-expressing cells, FRET antagonist read-out | inhibition, % at 6.6 µM | hit rate 1.8% among 330,000; in the data active = inhibition mostly above about 38%, no sharp cut-off; inactive = mostly below about 40%
Target sequence (O43613 whole entry, looked up): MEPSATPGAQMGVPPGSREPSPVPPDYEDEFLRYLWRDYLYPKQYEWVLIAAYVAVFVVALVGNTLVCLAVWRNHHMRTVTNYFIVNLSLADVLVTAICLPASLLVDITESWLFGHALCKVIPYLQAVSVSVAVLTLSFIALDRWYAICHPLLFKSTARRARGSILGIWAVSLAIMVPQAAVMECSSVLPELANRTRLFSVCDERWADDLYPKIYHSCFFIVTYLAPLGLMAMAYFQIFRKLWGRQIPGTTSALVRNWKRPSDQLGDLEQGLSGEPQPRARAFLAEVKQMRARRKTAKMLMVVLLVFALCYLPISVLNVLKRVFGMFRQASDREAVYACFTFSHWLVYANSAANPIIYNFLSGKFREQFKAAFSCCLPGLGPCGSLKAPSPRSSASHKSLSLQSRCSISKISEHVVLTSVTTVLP
TAAR1 agonist = human TAAR1 agonists, primary screen, Fluo-8 calcium fluorescence, CHO RD-HGA16 cells; AID 624467, 2012; Trace amine-associated receptor 1 (Homo sapiens), Q96RJ0; activation, % at 3 µM; hit rate 0.99% among 360,000; vehicle wells 0%, saturating PEA agonist 100%;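 active = activation above the mean activation of all test compounds in the run plus 3 SD, cut at about 38% in these data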
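Assay system – CHO-derived RD-HGA16 cells with stable Gα16 and human TAAR1 · Compound dosing – one-point dosing at 3 µM (nominal) · Incubation – 17-24 h seeding, 75 min 37 °C dye, 30 min RT · Measured by – kinetic Fluo-8 calcium fluorescence · Control set – DMSO vehicle as 0%, PEA at EC100 as 100% · Repeats – single well for each compound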
CHO parental Ca = ATP-evoked calcium signal inhibitors, parental CHO, primary screen, counter-screen for OX1R antagonist project, cell-based, fluorescence, Fluo-8 calcium dye; parental CHO-K1, ATP-induced calcium, Fluo-8 fluorescence; inhibition, % at 5.6 µM; hit rate 0.63% among 330,000; AID 463079, 2010;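 active = inhibition above that plate's mean sample inhibition plus 3 SD, cut at about 26% in these data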
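test system = CHO parental line | reagent = ATP stimulus | measured by = intracellular calcium via Fluo-8 no-wash fluorescent dye | control set = ATP and no-ATP DMSO wells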
GPR7 antag = GPR7 receptor antagonists, primary screen, cell-based, fluorescence, single concentration. Neuropeptides B/W receptor type 1 (Homo sapiens), P48145. GPR7-expressing cells, fluorescence antagonist assay. inhibition, % at 4.4 µM. hit rate 1.1% among 290,000; in the data active = inhibition above about 16%, passing the limit was not always enough;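 also: cells stimulated with the agonist NPW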
TAAR1 antag = human TAAR1 antagonists, primary screen, Fluo-8 calcium fluorescence, CHO RD-HGA16 cells | Trace amine-associated receptor 1 (Homo sapiens), Q96RJ0 | hit rate 1.5% among 360,000 | inhibition, % at 3 µM | antagonist;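 active = inhibition above a per-plate cutoff, the mean inhibition of test compounds on that plate plus 3 SD, cut at about 49% in these data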
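Material: RD-HGA16 CHO cells with stable hTAAR1 and Gα16; Dosing: single nominal final test compound concentration of 3 µM; Schedule: seeding 17-24 h prior, 75-min 37 °C, 30-min RT dye loading; Detection: kinetic Fluo-8 calcium fluorescence measurement; Measure: % inhibition from peak post-agonist over basal fluorescence ratio; Benchmarks: vehicle and agonist controls.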
OX1R antag-2 = OX1R (HCRTR1) antagonists, primary screen, fluorescence, CHO/OX1R cells, Fluo-8 calcium, orexin A; AID 434989, 2010; hit rate 0.43% among 330,000; Orexin/Hypocretin receptor type 1 (Homo sapiens), O43613; inhibition, % at 5 µM; Fluo-8 calcium fluorescence;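 active = inhibition above its plate's threshold, mean inhibition of all tested compounds on the plate plus 3 SD, cut at about 37% in these data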
TAAR1 ag conf = human TAAR1 agonists, retest of hits, confirmation, Fluo-8 calcium fluorescence, CHO RD-HGA16 cells | activation, % at 3 µM | shares compounds with TAAR1 agonist | AID 651783, 2012 | hit rate 82% among 2,400 | scaled: DMSO 0%, maximal phenethylamine 100%;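 active = activation above a cutoff set at the run's mean compound activation plus 3 SD, cut at about 39% in these data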
Ga16 ag counter = nonselective calcium mobilization agonists, CHO-Ga16 cells, counter-screen for hTAAR1 agonist project, cell-based, fluorescence, CHO-Ga16 parental line; Fluo-8 calcium fluorescence; normalized to maximal ATP response, DMSO zero; hit rate 50% among 2,400; shares compounds with TAAR1 agonist; activation, % at 3 µM;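 active = activation above the run cutoff, the mean activation over all tested wells plus 3 SD, cut at about 12% in these data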
TAAR1 desensitize = TAAR1 desensitization by agonist hits, confirmation, counter-screen for TAAR1 agonist project, cell-based, fluorescence, tachyphylaxis | hit rate 46% among 2,400 | inhibition, % at 3 µM | CHO RD-HGA16 hTAAR1, Fluo-8 calcium, beta-PEA response inhibition | shares compounds with TAAR1 agonist;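 active = inhibition above the run cutoff, the mean inhibition of all test compounds plus 3 SD, cut at about 49% in these data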;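 also: beta-PEA stimulus applied at its EC80; loss of beta-PEA calcium signal after compound pretreatment read as receptor desensitization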
Ga16 antag count = inhibition of ATP-evoked calcium response in CHO-Ga16 cells, counter-screen for TAAR1 agonist project, cell-based, fluorescence | shares compounds with TAAR1 agonist | CHO-Ga16 ATP-induced calcium, Fluo-8 fluorescence | inhibition, % at 3 µM | hit rate 39% among 2,400;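 active = inhibition above the plate's mean compound inhibition plus 3 SD, computed per plate, cut at about 22% in these data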
Each line names hits and unclear results; the compound was inactive in the other large screens (follow-up assays come after a bar, where shown).

CCOc1ccc(C(=O)NCC(=O)OCc2nnc(-c3ccccc3)o2)cc1OCC	none (no result: GPR7 antag)
Oc1ccccc1-c1nnc(COc2ccccc2)o1	none
CC(C)c1ccc(NC(=O)Nc2nc(C(N)C3CCCCC3)cs2)cc1 (stereo not drawn)	TAAR1 agonist 54.5 (no result: OX1R antag-1, CHO parental Ca, GPR7 antag, OX1R antag-2) | TAAR1 ag conf 41.7 | Ga16 ag counter 28.7 | TAAR1 desensitize inactive | Ga16 antag count 46.4
CC(C)c1ccc(/C=C2\SC(=O)N(CC(=O)NC3C=CS(=O)(=O)C3)C2=O)cc1 (stereo not drawn)	none
Cc1cccc2cc(C#N)c(N3CCN(C)CC3)nc12	TAAR1 agonist 67.0 | TAAR1 ag conf 76.3 | Ga16 ag counter inactive | TAAR1 desensitize inactive | Ga16 antag count inactive
CN(CCc1ccccc1)C(=O)c1cccc(NC(=O)Cc2cccc([N+](=O)[O-])c2)c1	none (no result: GPR7 antag)
CC(C)c1ccc2nc3sc(C(=O)N4CCc5ccccc5C4)c(N)c3cc2c1	TAAR1 agonist 82.9 | TAAR1 ag conf 87.6 | Ga16 ag counter 31.0 | TAAR1 desensitize 63.4 | Ga16 antag count 39.6
O=[N+]([O-])c1ccn(-c2nc(-c3ccccc3)cc(C(F)(F)F)n2)n1	TAAR1 agonist 49.6 | TAAR1 ag conf inactive | Ga16 ag counter inactive | TAAR1 desensitize inactive | Ga16 antag count inactive
Cc1cc(C)c2c(c1)/C(=N/NC(=O)c1cc(C)oc1C)CCC2	TAAR1 agonist 82 | TAAR1 ag conf inactive | Ga16 ag counter inactive | TAAR1 desensitize inactive | Ga16 antag count inactive
COC(=O)CN1C(=O)[C@H]2[C@@H](/C=C/c3ccccc3)N3C(=O)CN(Cc4ccc(-c5ccccc5)cc4)C(=O)[C@@]3(C)[C@H]2C1=O	none (no result: GPR7 antag)
CC(C)c1ccc(/C=N/NC(=O)c2nnn(-c3nonc3N)c2CN2CCOCC2)cc1	TAAR1 agonist 61 | TAAR1 ag conf 90 | Ga16 ag counter 54 | TAAR1 desensitize inactive | Ga16 antag count inactive
OCC1COC(c2ccccc2)=N1 (stereo not drawn)	TAAR1 agonist 38.6 (no result: OX1R antag-1, CHO parental Ca, GPR7 antag, OX1R antag-2) | TAAR1 ag conf inactive | Ga16 ag counter inactive | TAAR1 desensitize inactive | Ga16 antag count inactive
O=S(=O)(Cc1ccccc1)NCCc1cccc(Cl)c1	TAAR1 agonist 44 (no result: OX1R antag-1, CHO parental Ca, OX1R antag-2) | TAAR1 ag conf 77 | Ga16 ag counter inactive | TAAR1 desensitize inactive | Ga16 antag count inactive
COc1ccc(CCN=C(N)C(C)c2ccccc2)cc1OC (stereo not drawn)	none
O=C(CCCc1ccccc1)Nc1cccc2c1CCCC2	TAAR1 agonist 54.6, TAAR1 antag 70.6 | TAAR1 ag conf inactive | Ga16 ag counter inactive | TAAR1 desensitize inactive | Ga16 antag count inactive
